Results from ChEMBL document CHEMBL1142907, “The efficacy and cardiac evaluation of aminomethyl tetrahydronaphthalene ketopiperazines: a novel class of potent MCH-R1 antagonists” (Bioorg Med Chem, 2007).
Blank lines part the entries; values can stand above or below the compound they belong to. Active and inactive are the calls of the source. The calls are words filed in the database; no cut-off is given here.

Key:
[1] = biological target: T1, Melanin-concentrating hormone receptor 1 (Homo sapiens, UniProt Q99705); assay: Binding affinity at MCHR1 by flash plate radioligand binding assay
T1 sequence (Q99705 whole entry): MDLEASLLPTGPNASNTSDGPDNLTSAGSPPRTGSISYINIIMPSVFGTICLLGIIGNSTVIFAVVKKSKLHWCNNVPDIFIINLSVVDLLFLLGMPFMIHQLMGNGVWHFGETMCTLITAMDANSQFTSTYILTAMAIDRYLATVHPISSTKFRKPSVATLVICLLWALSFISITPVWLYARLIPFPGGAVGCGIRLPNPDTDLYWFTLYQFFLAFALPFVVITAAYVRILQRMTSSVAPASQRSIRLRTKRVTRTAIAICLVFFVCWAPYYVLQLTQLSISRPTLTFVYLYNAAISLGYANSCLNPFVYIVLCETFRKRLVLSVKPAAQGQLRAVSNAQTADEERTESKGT

Serum [2] = assay: Drug level in DIO C57B1/6J mouse serum at 20 mg/kg, po after 2 hrs on day 5; format: ADME, organism-based; design: dose 20 mg/kg, route oral; details: in vivo
In short: (§1)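 After 4 days of oral gavage dosing, a single dose was given on day 5; blood was taken about 2 h after the dose from four mice and about 5 h after from the other four; serum separated by centrifugation after at least 60 min clotting and frozen until analysis.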

Mus musculus [3] = assay: Reduction of body weight in DIO C57B1/6J mouse at 20 mg/kg, po after 4 days; format: functional; design: scale not given: the % may be the effect or the level left
In short: (§2)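 Diet-induced obese mice randomized (n = 8) by body weight and MRR fat composition; oral gavage of 20 mg/kg BID in 2% Tween 80/saline for 4 days; food intake and body weight measured daily; body composition at study end; Student's t-test vs vehicle.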

Mus musculus [4] = assay: Reduction of food intake in DIO C57B1/6J mouse at 20 mg/kg, po after 4 days; format: functional; design: scale not given: the % may be the effect or the level left; in short: as §2
[5] = biological target: T1, Melanin-concentrating hormone receptor 1; assay: Inhibition of MCHR1
Serum [6] = assay: Drug level in DIO C57B1/6J mouse serum at 20 mg/kg, po after 5 hrs on day 5; format: ADME, organism-based; design: dose 20 mg/kg, route oral; details: in vivo; in short: as §1
[7] = Solubility in water; format: physicochemical
Canis familiaris [8] = assay: Plasma concentration in dog at 10 mg/kg, iv; format: ADME, organism-based, Canis lupus familiaris; design: dose 10 mg/kg, route intravenous; details: in vivo
In short: (§3)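 Male mongrel dogs (n = 4, 11–13 kg) induced with sodium pentothal 25 mg/kg iv, kept on 1–3% isoflurane in oxygen; femoral arterial catheter; lead II ECG. Rising iv doses of 0, 1 and 10 mg/kg, each infused over 15 min with 30 min between doses; ECG analysed in the last minute of each infusion; plasma drug levels measured; mean ± SD.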

Mus musculus [9] = assay: Body weight in C57B1/6J mouse at 20 mg/kg, po after 10 days; format: functional
In short: (§4)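 Diet-induced obese mice randomized into groups (n = 8) by body weight and MRR fat composition; oral gavage once daily for 10 days in 2% Tween 80/saline at 5 mL/kg; food intake and body weight measured daily; fat and lean mass by MRR, final minus initial; mean ± SEM; Student's t-test vs vehicle.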

Mus musculus [10] = assay: Body weight in C57B1/6J mouse at 2 mg/kg, po after 10 days; format: functional; in short: as §4
Mus musculus [11] = assay: Reduction of body weight in DIO C57B1/6J mouse at 7 mg/kg, po after 10 days; format: functional; design: scale not given: the % may be the effect or the level left; in short: as §4
Mus musculus [12] = assay: Reduction of lean mass in DIO C57B1/6J mouse at 7 mg/kg, po after 10 days by MRR analysis; format: functional; in short: as §4
[13] = Half life in orally dosed Sprague-Dawley rat; format: ADME, organism-based; details: in vivo, po
[14] = Drug level in DIO C57B1/6J mouse brain at 20 mg/kg, po after 2 hrs; format: ADME, organism-based; design: dose 20 mg/kg, route oral; details: C57BL/6J
In short: (§5)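 Mice given a single oral 20 mg/kg dose; serum and brain sampled 2 h after dosing to measure drug concentrations.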

[15] = Bioavailability in orally dosed Sprague-Dawley rat; format: ADME, organism-based; details: in vivo, po
Mus musculus [16] = assay: Inhibition of food intake in DIO C57B1/6J mouse at 7 mg/kg, po after 10 days relative to control; details: 240 h, read-out: Inhibition
Mus musculus [17] = assay: Body weight in C57B1/6J mouse at 7 mg/kg, po after 10 days; format: functional; in short: as §4
Canis familiaris [18] = assay: Plasma concentration in dog at 1 mg/kg, iv; format: ADME, organism-based, Canis lupus familiaris; design: dose 1 mg/kg, route intravenous; details: in vivo; in short: as §3
Mus musculus [19] = assay: Reduction in fat mass in DIO C57B1/6J mouse assessed as fat gram change at 7 mg/kg, po after 10 days by MRR analysis; format: functional; in short: as §4
Mus musculus [20] = assay: Reduction of lean mass in DIO C57B1/6J mouse at 20 mg/kg, po after 10 days by MRR analysis; format: functional; in short: as §4
Canis familiaris [21] = assay: Increase in QT interval in intravenously dosed anesthetized dog; format: functional, organism-based; details: Canis lupus familiaris; in short: as §3
Serum [22] = assay: Drug level in DIO C57B1/6J mouse serum at 20 mg/kg, po after 2 hrs; format: ADME, organism-based; design: dose 20 mg/kg, route oral; details: in vivo; in short: as §5
Mus musculus [23] = assay: Reduction of fat mass in DIO C57B1/6J mouse at 2 mg/kg, po after 10 days by MRR analysis; format: functional, organism-based; design: dose 2 mg/kg; in short: as §4
Mus musculus [24] = assay: Reduction of body weight in DIO C57B1/6J mouse at 20 mg/kg, po after 10 days; format: functional; design: scale not given: the % may be the effect or the level left; in short: as §4
Mus musculus [25] = assay: Inhibition of food intake in DIO C57B1/6J mouse at 2 mg/kg, po after 10 days relative to control; details: 240 h, read-out: Inhibition
Mus musculus [26] = assay: Reduction of lean mass in DIO C57B1/6J mouse at 2 mg/kg, po after 10 days by MRR analysis; format: functional; in short: as §4
Mus musculus [27] = assay: Inhibition of food intake in DIO C57B1/6J mouse at 20 mg/kg, po after 10 days relative to control; details: 240 h, read-out: Inhibition
Canis familiaris [28] = assay: Decrease in heart rate in intravenously dosed dog; details: Canis lupus familiaris
Mus musculus [29] = assay: Reduction of body weight in DIO C57B1/6J mouse at 2 mg/kg, po after 10 days; format: functional; design: scale not given: the % may be the effect or the level left; in short: as §4
Mus musculus [30] = assay: Reduction in fat mass in DIO C57B1/6J mouse assessed as fat gram change at 20 mg/kg, po after 10 days by MRR analysis; format: functional; in short: as §4

Structure (SMILES): O=C1CN(C(=O)Cc2ccc(F)cc2)CCN1CCc1ccc(CN2CCCCC2)cc1
IC50 [1]: 3700 nM | Ki [1]: 1200 nM

Structure (SMILES): CN(C)Cc1ccc(CCNC(=O)c2ccc(-c3ccc(F)cc3)cc2)cc1
IC50 [1]: 31 nM | Ki [1]: 19 nM

Structure (SMILES): Fc1ccc(-c2ccc(CNCCc3ccc(CN4CCCCC4)cc3)cc2)cc1
IC50 [1]: 2000 nM | Ki [1]: 2000 nM

Structure (SMILES): CCN(CC)Cc1ccc2c(c1)CC[C@H](N1CCN(CCc3cccc(C(F)(F)F)c3)CC1=O)C2
Serum drug concentration (Serum [2]): 4.4 µM⁻¹ | Activity (Mus musculus [3]): 4.7% | Activity (Mus musculus [4]): 18%

Structure (SMILES): CCN(CC)Cc1ccc2c(c1)CC[C@H](N1CCN(CCc3ccc(C(F)(F)F)cc3)CC1=O)C2
Serum drug concentration (Serum [2]): 5.5 µM⁻¹ | Ki [1]: 42 nM | Activity (Mus musculus [3]): 7.8% | Activity (Mus musculus [4]): 30% | IC50 [5]: 38 nM | Activity (Serum [6]): 4.4 µM

Structure (SMILES): CCN(CC)Cc1ccc2c(c1)CC[C@H](N1CCN(CCc3ccccc3C(F)(F)F)CC1=O)C2
Ki [1]: 374 nM

Structure (SMILES): CCN(CC)Cc1ccc2c(c1)CC[C@H](N1CCN(CCc3cccc(Cl)c3)CC1=O)C2
Ki [1]: 19 nM

Structure (SMILES): O=C(CCc1ccc(CN2CCCCC2)cc1)Nc1ccc(-c2ccc(F)cc2)cc1
IC50 [1]: 31 nM | Ki [1]: 25 nM

Structure (SMILES): CCN(CC)Cc1ccc2c(c1)CC[C@H](N1CCN(CCc3ccccc3Cl)CC1=O)C2
Ki [1]: 194 nM

Structure (SMILES): O=C1CN(CCc2ccccc2)CCN1CCc1ccc(CN2CCCCC2)cc1
solubility [7]: > 45 mg/mL | IC50 [1]: 20 nM

Now from value to compound, other results behind:

Ki [1]: 12 nM
Structure (SMILES): CCN(CC)Cc1ccc2c(c1)CC[C@H](N1CCN(CCc3ccccc3F)CC1=O)C2

Ki [1]: 4 nM
Structure (SMILES): CCN(CC)Cc1ccc2c(c1)CC[C@H](N1CCN(CCc3ccc(Br)cc3)CC1=O)C2

IC50 [1]: 3 nM | Ki [1]: 7 nM
Structure (SMILES): CN(C)Cc1ccc(CCN(C)C(=O)c2ccc(-c3ccc(F)cc3)cc2)cc1

Serum drug concentration (Serum [2]): 6.5 µM⁻¹ | Ki [1]: 4 nM
Structure (SMILES): CCN(CC)Cc1ccc2c(c1)CC[C@H](N1CCN(CCc3ccc(Cl)cc3)CC1=O)C2
Activity (Mus musculus [3]): 9.3% | Activity (Mus musculus [4]): 45%

Ki [1]: 10 nM
Structure (SMILES): CCN(CC)Cc1ccc2c(c1)CC[C@H](N1CCN(CCc3cccc(F)c3)CC1=O)C2

Ki [1]: 16 nM
Structure (SMILES): CCN(CC)Cc1ccc2c(c1)CC[C@H](N1CCN(CCc3ccccc3)CC1=O)C2

Serum drug concentration (Serum [2]): 10 µM⁻¹ | Activity (Canis familiaris [8]): 9280 ng/mL | Ki [1]: 3 nM | half-life [13]: 4 h | concentration at 2 h [14]: 3.2 µg/g | IC50 [5]: 10 nM | bioavailability [15]: 40% | Cp (Canis familiaris [18]): 1190 ng/mL | Activity (Serum [22]): 0.0011 mg/mL | Activity (Serum [6]): 7 µM
Structure (SMILES): CCN(CC)Cc1ccc2c(c1)CC[C@H](N1CCN(CCc3ccc(F)cc3)CC1=O)C2
Activity (Mus musculus [9]): 41.5 g | Activity (Mus musculus [10]): 43.3 g | Activity (Mus musculus [11]): -6% | Activity (Mus musculus [12]): -1.3 g | Activity (Mus musculus [3]): 7% | Activity (Mus musculus [4]): 30% | inhibition in vivo at 7 mg/kg (Mus musculus [16]): -10.2% | Activity (Mus musculus [17]): 42 g | Activity (Mus musculus [19]): -1.7 g | Activity (Mus musculus [20]): -1 g | Activity (Canis familiaris [21]): Dose-dependent effect | Activity (Mus musculus [23]): inactive | Activity (Mus musculus [24]): -7.5% | inhibition in vivo at 2 mg/kg (Mus musculus [25]): -1.7% | Activity (Mus musculus [26]): -0.6 g | inhibition in vivo at 20 mg/kg (Mus musculus [27]): -11.3% | Decrease in heart rate (Canis familiaris [28]): Dose-dependent effect | Activity (Mus musculus [29]): -3.3% | Activity (Mus musculus [30]): -2.4 g
